Key:
[1] = molecular target: Histamine H3 receptor (Homo sapiens, UniProt Q9Y5N1); experiment: Displacement of [3H]NAMH from human histamine H3 receptor expressed in CHO cells; format: cell-based
How it was run: (§1)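 Radioligand displacement of [³H]NAMH from membranes isolated from CHO cells transfected with cloned human H₃ or rat H₃ receptors.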

[2] = molecular target: Histamine H3 receptor (Rattus norvegicus, UniProt Q9QYN8); experiment: Displacement of [3H]NAMH from rat histamine H3 receptor expressed in CHO cells; format: cell-based; how it was run: as §1
[3] = Volume of distribution in rat at 1 mg/kg, iv; format: ADME, organism-based; set-up: dose 1 mg/kg, route intravenous; details: in vivo
How it was run: (§2)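 Rat PK: iv dose with vehicle 3% DMSO, 30% solutol, 67% phosphate buffered saline. Oral 5 mg/kg dose with vehicle 50% Tween 80, 40% propylene carbonate, 10% propylene glycol.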

[4] = Ratio drug uptake in brain to plasma of rat at 10 mg/kg, ip measured after 6 hrs; format: ADME, organism-based; set-up: dose 10 mg/kg, route intraperitoneal; details: read-out: BPR
[5] = Oral bioavailability in rat at 5 mg/kg; format: ADME, organism-based; details: in vivo; how it was run: as §2
[6] = Half life in rat at 1 mg/kg, iv; format: ADME, organism-based; set-up: dose 1 mg/kg, route intravenous; details: in vivo; how it was run: as §2
[7] = Clearance in rat at 1 mg/kg, iv; format: ADME, organism-based; set-up: dose 1 mg/kg, route intravenous; details: in vivo; how it was run: as §2
[8] = Cmax in rat at 5 mg/kg, po; format: ADME, organism-based; set-up: dose 5 mg/kg, route oral; details: in vivo
[9] = molecular target: Sodium-dependent dopamine transporter (Homo sapiens) (UniProt Q01959); experiment: Inhibition of DAT at 10 uM
[10] = molecular target: Voltage-gated inwardly rectifying potassium channel KCNH2 (Homo sapiens, UniProt Q12809); experiment: Inhibition of human Erg by patch clamp assay
Voltage-gated inwardly rectifying potassium channel KCNH2, sequence (Q12809 whole entry): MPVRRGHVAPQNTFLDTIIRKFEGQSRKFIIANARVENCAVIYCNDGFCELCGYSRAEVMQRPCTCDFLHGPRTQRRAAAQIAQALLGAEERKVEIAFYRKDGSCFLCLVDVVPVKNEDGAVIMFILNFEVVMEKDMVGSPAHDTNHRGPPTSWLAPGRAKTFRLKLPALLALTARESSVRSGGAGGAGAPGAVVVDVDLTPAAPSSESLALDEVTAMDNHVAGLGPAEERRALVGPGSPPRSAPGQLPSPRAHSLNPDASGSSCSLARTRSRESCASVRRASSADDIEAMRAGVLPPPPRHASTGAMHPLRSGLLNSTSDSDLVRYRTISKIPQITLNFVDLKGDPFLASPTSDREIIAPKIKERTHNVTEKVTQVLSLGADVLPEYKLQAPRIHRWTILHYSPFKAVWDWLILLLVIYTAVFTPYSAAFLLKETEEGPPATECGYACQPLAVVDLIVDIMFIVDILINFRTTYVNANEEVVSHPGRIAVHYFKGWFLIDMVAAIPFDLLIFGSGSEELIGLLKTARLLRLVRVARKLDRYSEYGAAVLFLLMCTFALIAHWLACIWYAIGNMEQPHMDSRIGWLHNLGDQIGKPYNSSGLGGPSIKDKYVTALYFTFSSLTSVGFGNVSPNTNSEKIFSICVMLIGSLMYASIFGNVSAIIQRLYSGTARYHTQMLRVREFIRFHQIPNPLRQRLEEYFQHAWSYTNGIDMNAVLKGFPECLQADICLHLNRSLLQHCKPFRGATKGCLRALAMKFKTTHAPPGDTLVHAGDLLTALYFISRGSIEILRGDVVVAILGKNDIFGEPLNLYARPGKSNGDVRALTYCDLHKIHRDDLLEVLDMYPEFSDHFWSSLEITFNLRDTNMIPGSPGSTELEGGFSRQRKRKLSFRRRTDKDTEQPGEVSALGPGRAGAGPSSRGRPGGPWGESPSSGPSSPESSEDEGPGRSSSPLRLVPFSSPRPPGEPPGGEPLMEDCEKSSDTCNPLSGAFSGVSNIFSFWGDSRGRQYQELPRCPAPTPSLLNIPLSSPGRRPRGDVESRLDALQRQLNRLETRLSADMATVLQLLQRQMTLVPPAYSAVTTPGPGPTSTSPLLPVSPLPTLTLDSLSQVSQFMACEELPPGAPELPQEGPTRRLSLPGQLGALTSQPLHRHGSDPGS

Histamine H3 receptor (Homo sapiens, UniProt Q9Y5N1), sequence (Q9Y5N1 whole entry): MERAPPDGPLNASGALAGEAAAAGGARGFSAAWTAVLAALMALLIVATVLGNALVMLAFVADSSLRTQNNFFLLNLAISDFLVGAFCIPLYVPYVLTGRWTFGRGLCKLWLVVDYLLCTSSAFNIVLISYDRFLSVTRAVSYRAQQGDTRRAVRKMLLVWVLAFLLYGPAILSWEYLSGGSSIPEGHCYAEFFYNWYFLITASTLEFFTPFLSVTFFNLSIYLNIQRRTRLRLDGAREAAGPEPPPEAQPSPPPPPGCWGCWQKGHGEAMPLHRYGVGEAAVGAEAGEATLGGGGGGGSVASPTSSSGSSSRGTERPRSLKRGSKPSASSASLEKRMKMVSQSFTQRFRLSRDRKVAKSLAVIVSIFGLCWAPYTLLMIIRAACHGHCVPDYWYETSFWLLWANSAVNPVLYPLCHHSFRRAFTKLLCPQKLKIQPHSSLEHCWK
Histamine H3 receptor (Rattus norvegicus, UniProt Q9QYN8), sequence (Q9QYN8 whole entry): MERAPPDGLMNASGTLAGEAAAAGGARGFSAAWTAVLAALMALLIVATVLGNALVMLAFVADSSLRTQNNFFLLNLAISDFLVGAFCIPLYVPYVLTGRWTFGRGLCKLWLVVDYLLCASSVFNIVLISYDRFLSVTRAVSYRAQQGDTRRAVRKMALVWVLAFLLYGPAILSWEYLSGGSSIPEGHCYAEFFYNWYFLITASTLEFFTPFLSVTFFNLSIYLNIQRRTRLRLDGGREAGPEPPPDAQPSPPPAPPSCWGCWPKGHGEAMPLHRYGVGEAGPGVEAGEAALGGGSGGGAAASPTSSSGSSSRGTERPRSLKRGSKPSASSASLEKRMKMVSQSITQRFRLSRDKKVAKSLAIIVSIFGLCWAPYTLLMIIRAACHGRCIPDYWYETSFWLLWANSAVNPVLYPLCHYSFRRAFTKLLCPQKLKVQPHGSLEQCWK
Sodium-dependent dopamine transporter (Homo sapiens), sequence (Q01959 whole entry): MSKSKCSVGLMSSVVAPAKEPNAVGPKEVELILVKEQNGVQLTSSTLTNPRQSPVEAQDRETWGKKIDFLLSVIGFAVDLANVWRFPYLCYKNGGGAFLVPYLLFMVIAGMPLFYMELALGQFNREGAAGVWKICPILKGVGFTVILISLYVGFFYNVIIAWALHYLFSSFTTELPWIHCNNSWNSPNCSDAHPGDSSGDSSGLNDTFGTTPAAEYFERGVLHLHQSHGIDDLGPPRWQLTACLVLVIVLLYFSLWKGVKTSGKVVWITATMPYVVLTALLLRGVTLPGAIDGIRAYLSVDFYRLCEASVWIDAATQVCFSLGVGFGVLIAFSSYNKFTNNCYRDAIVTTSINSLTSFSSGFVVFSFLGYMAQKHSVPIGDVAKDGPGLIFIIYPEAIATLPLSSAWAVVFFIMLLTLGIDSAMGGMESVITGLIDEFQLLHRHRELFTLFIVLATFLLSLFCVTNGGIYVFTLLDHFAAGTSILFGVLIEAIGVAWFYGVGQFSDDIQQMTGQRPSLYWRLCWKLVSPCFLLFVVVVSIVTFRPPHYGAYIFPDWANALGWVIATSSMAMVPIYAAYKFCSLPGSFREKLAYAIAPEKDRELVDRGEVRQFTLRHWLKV

CC(C)n1nc(-c2ccc(OC3CCN(C4CCC4)CC3)nc2)ccc1=O
Ki [1]: 6.5 nM | Ki [2]: 9.4 nM

Cn1nc(-c2ccc(OC3CCN(C4CCCC4)CC3)nc2)ccc1=O
Ki [1]: 5.9 nM | Ki [2]: 12 nM

O=c1ccc(-c2ccc(OC3CCN(C4CCC4)CC3)nc2)nn1-c1ccccn1
Ki [1]: 34 nM | Ki [2]: 82 nM

Cn1nc(-c2ccc(OC3CCN(C4CCC4)CC3)nc2)ccc1=O
Ki [1]: 1.8 nM | Ki [2]: 8.6 nM

CC(C)N1CCC(Oc2ccc(-c3ccc(=O)n(C)n3)cc2)CC1
Ki [1]: 9.2 nM | Ki [2]: 46 nM

CC1(C)CC(c2ccc(OC3CCN(C4CCC4)CC3)c(F)c2)=NNC1=O
Ki [1]: 7.1 nM | Ki [2]: 7.2 nM

Cn1nc(-c2ccc(OC3CCN(C4CCCC4)CC3)cc2)ccc1=O
Ki [1]: 2.7 nM

C[C@H]1CC(=O)NN=C1c1ccc(OC2CCN(C3CCC3)CC2)cc1
Vd [3]: 7.6 L/kg | Kp at 6 h [4]: 5.3 | bioavailability [5]: 56% | half-life [6]: 4.4 h | clearance [7]: 23 mL/min/kg | Ki [2]: 13 nM | Cmax [8]: 253 ng/mL | inhibition [9]: 13%

O=c1ccc(-c2ccc(OC3CCN(C4CCC4)CC3)nc2)n[nH]1
IC50 [10]: 9000 nM | bioavailability [5]: 21% | Ki [1]: 6.3 nM | Ki [2]: 19 nM

O=c1ccc(-c2ccc(OC3CCN(C4CCC4)CC3)cc2)nn1-c1ccccn1
Ki [1]: 9.8 nM | Ki [2]: 15 nM
